{"data": "Assay results of several laboratories", "cell line": "HepG2", "observed": "cell growth or viability", "note": "Protocols differ between the studies behind these lines."}
{"SMILES": "O=C1CSC(=Nc2cc([N+](=O)[O-])ccc2[N+](=O)[O-])N1c1nnc(-c2ccc(C(F)(F)F)cc2N=C2SCC(=O)N2c2cc([N+](=O)[O-])ccc2[N+](=O)[O-])s1", "technique": "MTT", "IC50": "80.2 µM"}
{"SMILES": "c1ccc(Cc2nnc(-c3nn(Cc4ccccc4)c4ccccc34)o2)cc1", "time": "48 h", "IC50": "68.6 µM"}
{"SMILES": "N=C(CC(O)c1cc2c(F)cc(F)cc2c2cc(C(F)(F)F)ccc12)Nc1ccc(Br)cc1 (centres unmarked)", "technique": "neutral red", "time": "24 h", "IC50": "9.7 µM"}
{"SMILES": "CCN(CC)CCNC(=O)c1c(C)[nH]c(/C=C2\\C(=O)Nc3ccc(F)cc32)c1C", "technique": "SRB", "IC50": "1.35 µM"}
{"SMILES": "O=C(/C=C/c1ccc(F)cc1)c1nc2ccccc2n1Cc1cn([C@@H]2OC[C@@H](O)[C@H](O)[C@H]2O)nn1", "technique": "LDH", "time": "48 h", "IC50": "1.63 µM"}
{"SMILES": "O=C1CS/C(=N\\c2cc(C(F)(F)F)ccc2-c2nnc(N3C(=O)CS/C3=N\\c3ccc(Cl)cc3)s2)N1c1ccc(Cl)cc1", "technique": "MTT", "IC50": "48.1 µM"}
{"SMILES": "S=C(N/N=C/c1cccc2cc3ccccc3nc12)Nc1ccccc1", "technique": "MTT", "time": "48 h", "IC50": "> 50 µM"}
{"SMILES": "FC(F)(F)c1ccc(-c2nnc(-c3nn(Cc4ccc(Cl)cc4Cl)c4ccccc34)o2)cc1", "time": "48 h", "IC50": "304 µM"}
{"SMILES": "CC(=O)c1nc2ccccc2n1Cc1cn([C@@H]2OC[C@@H](O)[C@H](O)[C@H]2O)nn1", "technique": "LDH", "time": "48 h", "IC50": "1.55 µM"}
{"SMILES": "CC/C(=C(\\c1ccccc1)c1ccc(OCCN(C)C)cc1)c1ccccc1", "IC50": "17.4 µM"}
{"SMILES": "CN1CCC(NC2CCc3[nH]c4c(C(N)=O)ccc(-c5ccccc5Cl)c4c3C2)CC1 (centres unmarked)", "time": "96 h", "IC50": "0.0202 µM"}
{"SMILES": "CCOC(=O)c1c(-c2ccc(OC)cc2)oc2ccc(OCc3cn(Cc4ccccc4)nn3)c(CN3CCCCC3)c12", "technique": "resazurin", "time": "18 h", "IC50": "70.5 µM"}
{"SMILES": "O=C(O)c1nn(Cc2ccc(Cl)cc2Cl)c2ccccc12", "time": "48 h", "IC50": "74.7 µM"}
{"SMILES": "COc1cccc2c1C(=O)c1c(O)c3c(c(O)c1C2=O)C[C@@](O)(C(=O)CO)C[C@@H]3O[C@H]1C[C@H](N)[C@H](O)[C@H](C)O1", "time": "96 h", "IC50": "0.109 µM"}
{"SMILES": "CC(C)[C@@H](C)NC(=O)c1cc(-c2cc3ccccc3n2C)cc(C(=O)NCCc2ccccn2)n1", "technique": "CCK-8", "IC50": "12.7 µM"}
{"SMILES": "O=C(/C=C/c1ccc(F)cc1)c1nc2ccccc2n1Cc1cn([C@@H]2O[C@H](CO)[C@H](O)[C@H](O)[C@H]2O)nn1", "technique": "LDH", "time": "48 h", "IC50": "1.64 µM"}
{"SMILES": "COc1cccc(NC(=S)N/N=C/c2cccc3cc4ccccc4nc23)c1", "technique": "MTT", "time": "48 h", "IC50": "> 50 µM"}
{"SMILES": "COc1cccc2c1C(=O)c1c(O)c3c(c(O)c1C2=O)C[C@@](O)(C(=O)CO)C[C@@H]3O[C@H]1C[C@H](N)[C@H](O)[C@H](C)O1", "technique": "MTT", "IC50": "31.2 µM"}
{"SMILES": "CC1=CC(=O)c2ccccc2C1=O", "technique": "MTT", "IC50": "9.25 µM"}
{"SMILES": "O=C1CS/C(=N\\c2ccccc2Cl)N1c1nnc(-c2ccc(C(F)(F)F)cc2/N=C2\\SCC(=O)N2c2ccccc2Cl)s1", "technique": "MTT", "IC50": "55.5 µM"}
{"SMILES": "Fc1ccc2c(-c3nnc(Cc4ccccc4)[nH]3)nn(Cc3ccc(Cl)cc3Cl)c2c1", "time": "48 h", "IC50": "21.2 µM"}
{"SMILES": "CC(=O)c1nc2ccccc2n1Cc1cn([C@@H]2O[C@H](CO)[C@H](O)[C@H](O)[C@H]2O)nn1", "technique": "LDH", "time": "48 h", "IC50": "1.67 µM"}
{"SMILES": "COc1ccc(N(Cc2csc(-c3ccccc3)n2)C(=O)CCCCCC(=O)NO)cc1", "technique": "MTT", "time": "72 h", "IC50": "0.12 µM"}
{"SMILES": "O=C1CS/C(=N\\c2cc(C(F)(F)F)ccc2-c2nnc(N3C(=O)CS/C3=N\\c3cccc(Cl)c3)s2)N1c1cccc(Cl)c1", "technique": "MTT", "IC50": "58.1 µM"}
{"SMILES": "CC(=O)OC[C@H]1O[C@@H](n2cc(Cn3c(C(=O)/C=C/c4ccc(F)cc4)nc4ccccc43)nn2)[C@H](OC(C)=O)[C@@H](OC(C)=O)[C@H]1OC(C)=O", "technique": "LDH", "time": "48 h", "IC50": "1.61 µM"}
{"SMILES": "COc1ccc(-c2oc3ccc(O)c(CN4CCCCC4)c3c2C(=O)NCc2cn(Cc3ccccc3)nn2)cc1", "technique": "resazurin", "time": "18 h", "IC50": "116 µM"}
{"SMILES": "O=C1CS/C(=N\\c2ccc(F)cc2O)N1c1nnc(-c2ccc(C(F)(F)F)cc2/N=C2\\SCC(=O)N2c2ccc(F)cc2O)s1", "technique": "MTT", "IC50": "19.5 µM"}
{"SMILES": "c1ccc(Oc2ccc(Nc3c4c(nc5ccccc35)CCC4)cc2)cc1", "technique": "resazurin", "time": "72 h", "IC50": "9.45 µM"}
{"SMILES": "CN(C)C1CCc2[nH]c3c(C(N)=O)ccc(-c4ccccc4Cl)c3c2C1 (centres unmarked)", "IC50": "0.26 µM"}
{"SMILES": "Cc1cccc([N+](=O)[O-])c1N=C1SCC(=O)N1c1nnc(-c2ccc(C(F)(F)F)cc2N=C2SCC(=O)N2c2c(C)cccc2[N+](=O)[O-])s1", "technique": "MTT", "IC50": "50.1 µM"}
{"SMILES": "c1ccc(Cn2nc(-c3nc(-c4ccccc4)n[nH]3)c3ccccc32)cc1", "time": "48 h", "IC50": "60.8 µM"}
{"SMILES": "CC(C)c1nc(N(C)S(C)(=O)=O)nc(-c2ccc(F)cc2)c1/C=C/[C@@H](O)C[C@@H](O)CC(=O)O", "technique": "MTT", "time": "24 h", "IC50": "59.1 µg/mL"}
{"SMILES": "COc1cccc2c1C(=O)c1c(O)c3c(c(O)c1C2=O)C[C@@](O)(C(=O)CO)C[C@@H]3O[C@H]1C[C@H](N)[C@H](O)[C@H](C)O1", "technique": "MTT", "time": "75 h", "IC50": "0.48 µM"}
{"SMILES": "CC(C)(C)[C@H](NC(=O)/C=C/c1ccc(OP(=O)(O)O)cc1)C(=O)N1CCC[C@H]1C(=O)N(c1ccccc1)c1ccc(I)cc1", "technique": "CCK-8", "IC50": "2.23 µM"}
{"SMILES": "CNC(=S)N/N=C/c1cccc2cc3ccccc3nc12", "technique": "MTT", "time": "48 h", "IC50": "42 µM"}
{"SMILES": "Fc1ccc2c(-c3nnc(Cc4ccccc4)s3)nn(Cc3ccc(Cl)cc3Cl)c2c1", "time": "48 h", "IC50": "230 µM"}
{"SMILES": "COc1ccc(N(Cc2csc(-c3ccc(Br)cc3)n2)C(=O)CCCCCC(=O)NO)cc1", "technique": "MTT", "time": "72 h", "IC50": "0.57 µM"}
{"SMILES": "Fc1ccc2c(-c3ncc(-c4ccccc4)o3)nn(Cc3ccccc3)c2c1", "time": "48 h", "IC50": "39.9 µM"}
{"SMILES": "COc1ccc(NC(=S)N/N=C/c2cccc3cc4ccccc4nc23)cc1", "technique": "MTT", "time": "48 h", "IC50": "> 50 µM"}
{"SMILES": "O=C1CSC(=Nc2cc(C(F)(F)F)ccc2-c2nnc(N3C(=O)CSC3=Nc3ccc([N+](=O)[O-])cc3)s2)N1c1ccc([N+](=O)[O-])cc1", "technique": "MTT", "IC50": "73.1 µM"}
{"SMILES": "c1ccc(-c2noc(-c3nn(Cc4ccncc4)c4ccccc34)n2)cc1", "time": "48 h", "IC50": "32.9 µM"}
